Laboratory results published in ChEMBL document CHEMBL4002615, “Investigation of piperazine benzamides as human β3 adrenergic receptor agonists for the treatment of overactive bladder” (Bioorg Med Chem Lett, 2017).
Each block holds one molecule with its values, some of them ahead of it.

Experiments:
[1] = Plasma clearance in rhesus monkey at 0.5 mg/kg, iv or 2 mg/kg, po; format: ADME, organism-based, Macaca mulatta
[2] = Oral bioavailability in rhesus monkey at 2 mg/kg; format: ADME, organism-based, Macaca mulatta; conditions: in vivo
Rattus norvegicus [3] = assay: Total dose normalized AUC in rat 2 mg/kg, po; format: ADME, organism-based; conditions: in vivo
Canis familiaris [4] = assay: Total dose normalized AUC in dog at 2 mg/kg, po; format: ADME, organism-based, Canis lupus familiaris; conditions: in vivo
[5] = Volume of distribution in rhesus monkey at 0.5 mg/kg, iv or 2 mg/kg, po; format: ADME, organism-based, Macaca mulatta; conditions: in vivo
Rhesus monkey [6] = assay: Total dose normalized AUC in rhesus monkey at 2 mg/kg, po; format: ADME, organism-based, Macaca mulatta; conditions: in vivo
[7] = biological target: Sodium-dependent serotonin transporter (Homo sapiens, UniProt P31645); assay: Inhibition of SERT (unknown origin)
[8] = biological target: Voltage-gated inwardly rectifying potassium channel KCNH2 (Homo sapiens, UniProt Q12809); assay: Inhibition of human ERG
Sequence of Voltage-gated inwardly rectifying potassium channel KCNH2 (Q12809 whole entry): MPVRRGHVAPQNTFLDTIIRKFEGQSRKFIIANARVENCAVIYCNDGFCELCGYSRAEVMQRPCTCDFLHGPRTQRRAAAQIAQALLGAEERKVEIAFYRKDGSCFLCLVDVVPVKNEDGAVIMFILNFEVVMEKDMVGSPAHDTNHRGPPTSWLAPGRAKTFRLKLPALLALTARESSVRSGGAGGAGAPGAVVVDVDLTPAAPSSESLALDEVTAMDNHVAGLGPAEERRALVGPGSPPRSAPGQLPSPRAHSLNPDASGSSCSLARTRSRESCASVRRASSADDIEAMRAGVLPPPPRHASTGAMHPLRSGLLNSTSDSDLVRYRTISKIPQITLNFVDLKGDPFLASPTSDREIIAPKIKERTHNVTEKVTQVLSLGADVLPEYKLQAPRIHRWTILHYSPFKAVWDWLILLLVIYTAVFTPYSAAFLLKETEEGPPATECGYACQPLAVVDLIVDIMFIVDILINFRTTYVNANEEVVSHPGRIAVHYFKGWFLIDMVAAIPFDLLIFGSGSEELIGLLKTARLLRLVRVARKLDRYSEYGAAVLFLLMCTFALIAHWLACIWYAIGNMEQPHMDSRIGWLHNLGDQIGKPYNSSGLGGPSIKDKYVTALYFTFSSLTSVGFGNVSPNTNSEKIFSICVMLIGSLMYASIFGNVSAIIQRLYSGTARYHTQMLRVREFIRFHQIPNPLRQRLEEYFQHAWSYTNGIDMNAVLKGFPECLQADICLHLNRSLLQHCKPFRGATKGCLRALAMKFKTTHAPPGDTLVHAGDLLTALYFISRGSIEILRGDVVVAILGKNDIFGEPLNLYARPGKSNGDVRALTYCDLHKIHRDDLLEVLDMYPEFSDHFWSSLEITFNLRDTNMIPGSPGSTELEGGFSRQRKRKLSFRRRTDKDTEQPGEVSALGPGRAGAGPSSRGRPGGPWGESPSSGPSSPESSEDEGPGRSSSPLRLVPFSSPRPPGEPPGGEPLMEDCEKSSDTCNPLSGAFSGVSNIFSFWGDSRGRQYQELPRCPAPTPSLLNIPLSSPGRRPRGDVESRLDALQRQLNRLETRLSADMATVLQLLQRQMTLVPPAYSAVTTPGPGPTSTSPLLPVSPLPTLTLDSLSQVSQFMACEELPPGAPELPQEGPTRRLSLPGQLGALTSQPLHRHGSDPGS

[9] = Induction of phospholipidosis in human HepG2 cells; format: cell-based; conditions: read-out: A50
[10] = biological target: T1, Beta-3 adrenergic receptor (Homo sapiens, UniProt P13945); assay: Agonist activity at human beta3 adrenergic receptor relative to R-(-)-isoproterenol
Target sequence in this assay (P13945 whole entry, looked up): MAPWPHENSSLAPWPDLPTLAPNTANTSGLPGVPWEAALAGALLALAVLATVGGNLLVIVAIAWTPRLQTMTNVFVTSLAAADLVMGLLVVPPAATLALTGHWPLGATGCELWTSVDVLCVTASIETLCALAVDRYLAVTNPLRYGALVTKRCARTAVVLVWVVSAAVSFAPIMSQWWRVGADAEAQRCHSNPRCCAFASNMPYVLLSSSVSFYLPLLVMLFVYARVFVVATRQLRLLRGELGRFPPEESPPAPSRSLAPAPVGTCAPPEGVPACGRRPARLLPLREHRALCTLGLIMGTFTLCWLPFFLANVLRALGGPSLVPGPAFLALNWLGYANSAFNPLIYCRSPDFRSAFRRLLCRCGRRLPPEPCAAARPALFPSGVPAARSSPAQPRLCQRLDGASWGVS

[11] = biological target: Sodium-dependent noradrenaline transporter (Homo sapiens, UniProt P23975); assay: Inhibition of NET (unknown origin) expressed in HEK293 cells assessed as reduction in norepinephrine reuptake; format: cell-based
[12] = biological target: T1, Beta-3 adrenergic receptor; assay: Agonist activity at human beta3 adrenergic receptor
Outline: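 Human β3 receptor agonist EC50 given as the mean of at least two experiments.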
Target sequence in this assay (P13945 whole entry): as the sequence (P13945 whole entry, looked up) above

[13] = biological target: Beta-2 adrenergic receptor (Homo sapiens, UniProt P07550); assay: Activity at human beta2 adrenergic receptor
Sequence of Beta-2 adrenergic receptor (P07550 whole entry): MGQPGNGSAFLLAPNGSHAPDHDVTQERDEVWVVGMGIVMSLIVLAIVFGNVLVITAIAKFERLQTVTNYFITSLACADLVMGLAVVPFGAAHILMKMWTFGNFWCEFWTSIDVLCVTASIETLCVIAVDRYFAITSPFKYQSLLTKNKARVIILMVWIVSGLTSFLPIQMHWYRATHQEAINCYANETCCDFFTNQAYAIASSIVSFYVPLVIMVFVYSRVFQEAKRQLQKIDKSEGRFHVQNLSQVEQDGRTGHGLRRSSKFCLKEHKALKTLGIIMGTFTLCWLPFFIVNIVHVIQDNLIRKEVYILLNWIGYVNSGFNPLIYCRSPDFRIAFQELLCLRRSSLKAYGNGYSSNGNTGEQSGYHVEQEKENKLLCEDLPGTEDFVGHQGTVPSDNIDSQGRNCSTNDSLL

[14] = biological target: Sodium channel protein type 5 subunit alpha (Homo sapiens, UniProt Q14524); assay: Inhibition of human Nav1.5 by electrophysiology method
Sequence of Sodium channel protein type 5 subunit alpha (Q14524 whole entry): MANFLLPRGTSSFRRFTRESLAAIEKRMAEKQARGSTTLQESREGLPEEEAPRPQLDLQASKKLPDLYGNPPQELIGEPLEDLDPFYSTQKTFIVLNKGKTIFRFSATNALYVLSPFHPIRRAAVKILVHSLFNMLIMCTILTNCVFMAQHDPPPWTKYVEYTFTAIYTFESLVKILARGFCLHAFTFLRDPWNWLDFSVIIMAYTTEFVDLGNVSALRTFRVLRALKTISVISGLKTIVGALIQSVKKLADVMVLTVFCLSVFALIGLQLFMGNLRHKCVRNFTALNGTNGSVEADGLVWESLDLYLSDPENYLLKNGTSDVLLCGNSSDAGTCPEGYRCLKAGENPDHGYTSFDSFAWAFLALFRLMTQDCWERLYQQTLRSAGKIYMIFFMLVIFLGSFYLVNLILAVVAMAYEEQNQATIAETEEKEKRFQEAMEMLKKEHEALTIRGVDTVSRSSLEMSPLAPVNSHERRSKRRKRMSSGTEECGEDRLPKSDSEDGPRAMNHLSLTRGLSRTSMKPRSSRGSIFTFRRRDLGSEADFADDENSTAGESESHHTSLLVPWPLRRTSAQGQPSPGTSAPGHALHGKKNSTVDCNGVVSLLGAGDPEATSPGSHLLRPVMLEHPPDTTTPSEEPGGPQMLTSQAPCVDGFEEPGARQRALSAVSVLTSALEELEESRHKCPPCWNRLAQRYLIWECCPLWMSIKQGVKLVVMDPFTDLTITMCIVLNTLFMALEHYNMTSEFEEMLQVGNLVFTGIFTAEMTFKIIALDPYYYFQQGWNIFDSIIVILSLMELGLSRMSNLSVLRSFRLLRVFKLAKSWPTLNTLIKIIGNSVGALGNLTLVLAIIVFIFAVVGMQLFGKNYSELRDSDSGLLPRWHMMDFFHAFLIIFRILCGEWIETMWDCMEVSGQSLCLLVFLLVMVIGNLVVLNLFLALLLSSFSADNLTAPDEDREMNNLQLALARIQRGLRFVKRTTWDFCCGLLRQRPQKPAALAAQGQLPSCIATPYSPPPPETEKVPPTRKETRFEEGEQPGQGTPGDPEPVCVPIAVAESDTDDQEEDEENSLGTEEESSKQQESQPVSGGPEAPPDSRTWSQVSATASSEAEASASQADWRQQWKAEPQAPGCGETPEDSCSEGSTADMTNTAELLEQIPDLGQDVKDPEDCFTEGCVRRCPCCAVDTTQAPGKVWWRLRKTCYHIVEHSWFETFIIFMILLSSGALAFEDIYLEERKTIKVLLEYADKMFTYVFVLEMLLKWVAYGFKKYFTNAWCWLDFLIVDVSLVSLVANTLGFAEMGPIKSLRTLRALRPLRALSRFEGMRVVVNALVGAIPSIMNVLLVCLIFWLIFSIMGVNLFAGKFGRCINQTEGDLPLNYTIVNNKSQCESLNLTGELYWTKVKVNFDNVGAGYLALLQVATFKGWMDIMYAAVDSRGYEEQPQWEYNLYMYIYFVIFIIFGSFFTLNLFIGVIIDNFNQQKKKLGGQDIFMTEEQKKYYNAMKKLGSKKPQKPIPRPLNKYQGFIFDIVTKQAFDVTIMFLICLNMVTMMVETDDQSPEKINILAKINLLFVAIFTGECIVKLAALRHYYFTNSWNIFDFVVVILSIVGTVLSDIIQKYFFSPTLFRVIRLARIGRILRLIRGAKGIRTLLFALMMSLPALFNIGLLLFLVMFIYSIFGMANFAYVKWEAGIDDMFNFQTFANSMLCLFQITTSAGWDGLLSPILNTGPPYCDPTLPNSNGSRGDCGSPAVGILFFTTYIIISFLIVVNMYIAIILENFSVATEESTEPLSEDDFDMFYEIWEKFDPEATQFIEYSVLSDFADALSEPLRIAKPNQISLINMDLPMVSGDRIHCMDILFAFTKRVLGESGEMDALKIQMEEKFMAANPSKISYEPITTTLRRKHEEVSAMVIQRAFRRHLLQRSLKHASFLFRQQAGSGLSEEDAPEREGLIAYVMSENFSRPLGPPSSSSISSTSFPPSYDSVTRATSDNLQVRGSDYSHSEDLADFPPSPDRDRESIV

[15] = biological target: Beta-1 adrenergic receptor (Homo sapiens, UniProt P08588); assay: Activity at human beta1 adrenergic receptor
Sequence of Beta-1 adrenergic receptor (P08588 whole entry): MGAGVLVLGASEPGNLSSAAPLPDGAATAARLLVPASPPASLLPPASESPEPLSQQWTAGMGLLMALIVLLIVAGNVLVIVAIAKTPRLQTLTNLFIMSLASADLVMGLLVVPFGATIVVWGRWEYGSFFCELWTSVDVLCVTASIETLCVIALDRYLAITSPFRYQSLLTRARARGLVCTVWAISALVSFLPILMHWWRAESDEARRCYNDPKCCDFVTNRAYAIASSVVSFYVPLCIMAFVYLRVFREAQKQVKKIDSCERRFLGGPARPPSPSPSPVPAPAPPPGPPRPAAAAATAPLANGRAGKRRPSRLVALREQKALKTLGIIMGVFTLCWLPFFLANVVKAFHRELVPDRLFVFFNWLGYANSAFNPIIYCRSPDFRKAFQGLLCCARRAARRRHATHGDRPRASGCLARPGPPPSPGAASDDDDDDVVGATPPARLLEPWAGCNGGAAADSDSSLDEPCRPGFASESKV

Rattus norvegicus [16] = assay: In vivo agonist activity at beta3-AR in po dosed rat; format: functional, organism-based
[17] = Plasma clearance in rat at 1 mg/kg, iv or 2 mg/kg, po; format: ADME, organism-based
Rhesus monkey [18] = assay: Unbound clearance in rhesus monkey at 0.5 mg/kg, iv or 2 mg/kg, po; format: ADME, organism-based, Macaca mulatta; conditions: in vivo
[19] = Stability in human hepatocytes assessed as parent compound remaining up to 60 mins; format: ADME, cell-based, Hepatocyte; conditions: read-out: Stability
[20] = Volume of distribution in rat at 1 mg/kg, iv or 2 mg/kg, po; format: ADME, organism-based; conditions: in vivo
[21] = Stability in human liver microsomes assessed as parent compound remaining after 45 mins; format: ADME, microsome; conditions: read-out: Stability
[22] = Stability in rat hepatocytes assessed as parent compound remaining up to 60 mins; format: ADME, cell-based, Hepatocyte; conditions: read-out: Stability
[23] = Stability in rhesus monkey liver microsomes assessed as parent compound remaining after 45 mins; format: ADME, Macaca mulatta, microsome; conditions: read-out: Stability
[24] = Oral bioavailability in dog at 2 mg/kg; format: ADME, organism-based, Canis lupus familiaris; conditions: in vivo
[25] = Stability in dog hepatocytes assessed as parent compound remaining up to 60 mins; format: ADME, cell-based, Canis lupus familiaris, Hepatocyte; conditions: read-out: Stability
Rhesus monkey [26] = assay: Unbound dose normalized AUC in rhesus monkey at 2 mg/kg, po; format: ADME, organism-based, Macaca mulatta; conditions: in vivo
[27] = Unbound fraction in dog at 0.5 mg/kg, iv or 2 mg/kg, po; format: ADME, organism-based, Canis lupus familiaris; conditions: in vivo
[28] = Volume of distribution in dog at 0.5 mg/kg, iv or 2 mg/kg, po; format: ADME, organism-based, Canis lupus familiaris; conditions: in vivo
Rattus norvegicus [29] = assay: Induction of nor-epinephrine efflux in medial prefrontal cortex of rat at 100 mg/kg, po measured 1 hr post dose by microdialysis method relative to control; format: ADME, organism-based; conditions: in vivo
Rattus norvegicus [30] = assay: Unbound clearance in rat at 1 mg/kg, iv or 2 mg/kg, po; format: ADME, organism-based; conditions: in vivo
[31] = Half life in rat at 1 mg/kg, iv or 2 mg/kg, po; format: ADME, organism-based; conditions: in vivo
[32] = Stability in rat liver microsomes assessed as parent compound remaining after 45 mins; format: ADME, microsome; conditions: read-out: Stability
Canis familiaris [33] = assay: Unbound clearance in dog at 0.5 mg/kg, iv or 2 mg/kg, po; format: ADME, organism-based, Canis lupus familiaris; conditions: in vivo
[34] = Unbound fraction in rat at 1 mg/kg, iv or 2 mg/kg, po; format: ADME, organism-based; conditions: in vivo
Rattus norvegicus [35] = assay: Effect on nor-epinephrine level in rat brain at 10 mg/kg, po by microdialysis method; format: ADME, organism-based; conditions: in vivo
Rattus norvegicus [36] = assay: Unbound dose normalized AUC in rat 2 mg/kg, po; format: ADME, organism-based; conditions: in vivo
[37] = Stability in rhesus monkey hepatocytes assessed as parent compound remaining up to 60 mins; format: ADME, cell-based, Macaca mulatta, Hepatocyte; conditions: read-out: Stability
[38] = Plasma clearance in dog at 0.5 mg/kg, iv or 2 mg/kg, po; format: ADME, organism-based, Canis lupus familiaris
Canis familiaris [39] = assay: Unbound dose normalized AUC in dog at 2 mg/kg, po; format: ADME, organism-based, Canis lupus familiaris; conditions: in vivo
[40] = Stability in dog liver microsomes assessed as parent compound remaining after 45 mins; format: ADME, Canis lupus familiaris, microsome; conditions: read-out: Stability
[41] = Half life in rhesus monkey at 0.5 mg/kg, iv or 2 mg/kg, po; format: ADME, organism-based, Macaca mulatta; conditions: in vivo
[42] = Unbound fraction in rhesus monkey at 0.5 mg/kg, iv or 2 mg/kg, po; format: ADME, organism-based, Macaca mulatta; conditions: in vivo
[43] = Half life in dog at 0.5 mg/kg, iv or 2 mg/kg, po; format: ADME, organism-based, Canis lupus familiaris; conditions: in vivo
[44] = Oral bioavailability in rat 2 mg/kg; format: ADME, organism-based; conditions: in vivo

SMILES: CCc1nnc([C@H]2[C@@H]3CN(C(=O)c4ccc(C[C@@H]5CC[C@H]([C@H](O)c6ccccc6)N5)cc4)C[C@@H]32)o1
clearance [1]: 30 mL/min/kg
bioavailability [2]: 5%
AUC/dose (Rattus norvegicus [3]): 0.21 µM·h/mg/kg
AUC/dose (Canis familiaris [4]): 0.46 µM·h/mg/kg
Vd [5]: 5.2 L/kg
AUC/dose (Rhesus monkey [6]): 0.06 µM·h/mg/kg

SMILES: Cc1nnc(-c2cccc(CN3CCN(C(=O)c4ccc(C[C@@H]5CC[C@H]([C@H](O)c6ccccc6)N5)cc4)CC3)n2)o1
IC50 [7]: > 10 µM
AC50 [9]: 68 µM
Emax [10]: 109%
EC50 [11]: 0.254 µM
EC50 [12]: 0.0025 µM
IC50 [13]: > 20 µM
IC50 [14]: > 30 µM
IC50 [15]: > 20 µM

SMILES: O=C(c1ccc(C[C@@H]2CC[C@H]([C@H](O)c3ccccc3)N2)cc1)N1CCN(Cc2nnn(CC(F)(F)F)n2)CC1
IC50 [7]: > 10 µM
clearance [1]: 19 mL/min/kg
EC50 (Rattus norvegicus [16]): 4.5 µM
bioavailability [2]: 5.4%
clearance [17]: 98 mL/min/kg
IC50 [8]: 29.9 µM
AC50 [9]: 72 µM
AUC/dose (Rattus norvegicus [3]): 0.14 µM·h/mg/kg
AUC/dose (Canis familiaris [4]): 1.9 µM·h/mg/kg
CL free (Rhesus monkey [18]): 43 mL/min/kg
remaining at 1 h [19]: 92%
Vd [20]: 17 L/kg
remaining at 0.75 h [21]: 42%
remaining at 1 h [22]: 73%
remaining at 0.75 h [23]: 19%
bioavailability [24]: 100%
remaining at 1 h [25]: 100%
fAUC/dose (Rhesus monkey [26]): 0.04 µM·h/mg/kg
Emax [10]: 98%
fraction unbound [27]: 0.63
Vd [28]: 11 L/kg
EC50 [11]: 0.627 µM
EC50 [12]: 0.0019 µM
Vd [5]: 5.8 L/kg
fold change (FC) (Rattus norvegicus [29]): 2
CL free (Rattus norvegicus [30]): 151 mL/min/kg
IC50 [13]: > 20 µM
half-life [31]: 2.8 h
remaining at 0.75 h [32]: 71%
CL free (Canis familiaris [33]): 35 mL/min/kg
fraction unbound [34]: 0.65
Activity (Rattus norvegicus [35]): Non-Toxic
fAUC/dose (Rattus norvegicus [36]): 0.09 µM·h/mg/kg
remaining at 1 h [37]: 50%
IC50 [14]: > 30 µM
IC50 [15]: > 20 µM
clearance [38]: 22 mL/min/kg
fAUC/dose (Canis familiaris [39]): 1.2 µM·h/mg/kg
remaining at 0.75 h [40]: 85%
half-life [41]: 6.5 h
fraction unbound [42]: 0.44
half-life [43]: 6.9 h
bioavailability [44]: 46%
AUC/dose (Rhesus monkey [6]): 0.09 µM·h/mg/kg

Further lines, with some results ahead:

IC50 [7]: > 10 µM
Emax [10]: 99%
EC50 [11]: 1.39 µM
EC50 [12]: 0.0052 µM
IC50 [13]: > 20 µM
IC50 [15]: > 20 µM
SMILES: O=C(c1ccc(C[C@@H]2CC[C@H]([C@H](O)c3ccccc3)N2)cc1)N1CCN(Cc2nnn(CC3CC3)n2)CC1
IC50 [8]: 39.4 µM
AC50 [9]: 70 µM
IC50 [14]: > 30 µM

IC50 [7]: > 10 µM
Emax [10]: 91%
EC50 [11]: 1.52 µM
EC50 [12]: 0.0051 µM
IC50 [13]: > 20 µM
IC50 [15]: > 20 µM
SMILES: CCn1nnc(CN2CCN(C(=O)c3ccc(C[C@@H]4CC[C@H]([C@H](O)c5ccccc5)N4)cc3)CC2)n1
IC50 [8]: > 60 µM
IC50 [14]: > 30 µM
